The source made the active and inactive calls. The rule behind the calls is not given here.
Columns and labels:
[1] = test system: Human immunodeficiency virus 2; test: Antiviral activity against HIV2 CBL-23 infected in human PBMC assessed as inhibition of virus production after 5 days by Lenti-RT activity assay; format: functional, organism-based; settings: Human immunodeficiency virus 2, CBL-23, 120 h
Summary of the method: (§1)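 PBMCs were stimulated with PHA (5 μg/ml) for 3 days, then kept in 20% FBS medium with IL-2 (50 U/ml). Cells were infected 1 h with 50–100 pg RNA virus, washed twice, and given half-log PI dilutions (DMSO 1% final) in triplicate. After 5 days at 37°C, supernatant RT was read versus infected control. EC50 by nonlinear regression, mean of three experiments.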

[2] = test system: Human immunodeficiency virus 2; test: Antiviral activity against HIV2 MS infected in human MT4 cells assessed as reduction in virus-induced cytopathic effect after 5 days by MTT assay; format: functional, organism-based; settings: Human immunodeficiency virus 2, MT4, 120 h
Summary of the method: (§2)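 MT4 cells were infected 1 h with 50–100 pg RNA virus, washed twice, and exposed in triplicate to half-log PI dilutions (DMSO 1% final) for 5 days at 37°C. Cell viability was read by MTT: 4 h, SDS/HCl lysis overnight, OD at 570/650 nm. Cytopathic-effect reduction was scaled between infected and uninfected controls. EC50 by nonlinear regression, mean of three experiments.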

[3] = test system: Human immunodeficiency virus 2; test: Ratio of EC50 for HIV2 ROD with protease G17N mutation to EC50 for wild type HIV2 ROD; format: functional
Summary of the method: (§3)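 Protease mutant clones of HIV-2ROD came from site-directed mutagenesis of pSL-3, with stocks made by 293T transfection. CEM174 cells were infected with 100 pg RT of virus for 2 h at 37°C, washed, and seeded at 2 × 10^5 cells/ml. PI was added as 1:4 serial dilutions, 1% DMSO final, and incubated 7 days. Supernatant RT was read, in triplicate. EC50 came from nonlinear regression, and fold-change is mutant EC50 divided by HIV-2ROD EC50.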

[4] = test system: Human immunodeficiency virus 2; test: Antiviral activity against HIV2 ROD with protease G17N mutation infected in human CEM cells assessed as inhibition of virus production after 7 days by Lenti-RT activity assay; format: functional, organism-based; settings: Human immunodeficiency virus 2, ROD, CCRF-CEM, 168 h; summary of the method: as §3
[5] = test system: Human immunodeficiency virus 1; test: Antiviral activity against HIV1 NL4-3 infected in human MT4 cells assessed as reduction in virus-induced cytopathic effect after 5 days by MTT assay; format: functional, organism-based; settings: Human immunodeficiency virus 1, NL4-3, MT4, 120 h; summary of the method: as §2
[6] = test system: Human immunodeficiency virus 2; test: Antiviral activity against wild type HIV2 ROD infected in human CEM cells assessed as inhibition of virus production after 7 days by Lenti-RT activity assay; format: functional, organism-based; settings: Human immunodeficiency virus 2, ROD, CCRF-CEM, 168 h
[7] = test system: PBMC; test: (§4) Ratio of EC50 for HIV2 CDC310319 infected in human PBMC to EC50 for HIV1 NL4-3 infected in human MT4 cells; format: functional
[8] = test system: Human immunodeficiency virus 2; test: Antiviral activity against HIV2 CDC310319 isolate infected in human PBMC assessed as inhibition of virus production after 5 days by Lenti-RT activity assay; format: functional, organism-based; settings: Human immunodeficiency virus 2, 120 h; summary of the method: as §1
[9] = test system: PBMC; test: (§5) Ratio of EC50 for HIV2 CBL-23 infected in human PBMC to EC50 for HIV1 NL4-3 infected in human MT4 cells; format: functional
[10] = test system: Human immunodeficiency virus 2; test: Ratio of EC50 for HIV2 ROD with protease V47A mutation to EC50 for wild type HIV2 ROD; format: functional; summary of the method: as §3
[11] = test system: Human immunodeficiency virus 2; test: Antiviral activity against HIV2 ROD with protease V47A mutation infected in human CEM cells assessed as inhibition of virus production after 7 days by Lenti-RT activity assay; format: functional, organism-based; settings: Human immunodeficiency virus 2, ROD, CCRF-CEM, 168 h; summary of the method: as §3
[12] = test system: Human immunodeficiency virus 2; test: Antiviral activity against HIV2 ROD with protease G17N/V47A mutation infected in human CEM cells assessed as inhibition of virus production after 7 days by Lenti-RT activity assay; format: functional, organism-based; settings: Human immunodeficiency virus 2, ROD, CCRF-CEM, 168 h; summary of the method: as §3
[13] = test system: MT4; test: (§6) Ratio of EC50 for HIV2 MS to EC50 for HIV1 NL4-3 infected in human MT4 cells; format: functional
[14] = test system: Human immunodeficiency virus 2; test: Ratio of EC50 for HIV2 ROD with protease G17N/V47A mutation to EC50 for wild type HIV2 ROD; format: functional; summary of the method: as §3
[15] = as §4; format: functional
[16] = as §5; format: functional
[17] = as §6; format: functional
[18] = test system: Human immunodeficiency virus 2; test: Ratio of EC50 for HIV2 MS infected in human MT4 cells after 1 passage to EC50 for HIV2 MS infected in human MT4 cells; format: functional
[19] = test system: Human immunodeficiency virus 1; test: Antiviral activity against HIV1 NL4-3 infected in human MT4 cells assessed as inhibition of virus production after 5 days by Lenti-RT activity assay; format: functional, organism-based
Summary of the method: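 HIV-1 NL4-3 in MT4 cells (RPMI 1640, 10% FBS) was adsorbed 1 h at 50–100 pg RNA and washed twice. PI in DMSO (1% final) was added in half-log dilutions, in triplicate. After 5 days at 37°C, supernatant RT was measured and expressed relative to infected untreated control. EC50 came from nonlinear regression, as the mean of three independent experiments.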

[20] = test system: Human immunodeficiency virus 2; test: Antiviral activity against HIV2 MS infected in human MT4 cells […] after 18 passages; format: functional, organism-based; settings: Human immunodeficiency virus 2, MT4
[21] = test system: Human immunodeficiency virus 1; test: Antiviral activity against HIV1 NL4-3 infected in human PBMC cells assessed as inhibition of virus production after 5 days by Lenti-RT activity assay; format: functional, organism-based; summary of the method: as §1
[22] = test system: Human immunodeficiency virus 2; test: Antiviral activity against HIV2 MS infected in human PBMC cells assessed as inhibition of virus production after 5 days by Lenti-RT activity assay; format: functional, organism-based; settings: Human immunodeficiency virus 2, PBMC, 120 h
Summary of the method: (§7)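 Infection used 50 to 100 pg RNA for 1 h, followed by two washes. MT4 cells or PHA-stimulated, IL-2-maintained PBMCs were then exposed to half-log PI dilutions in triplicate, with 1% DMSO final. Incubation was 5 days at 37°C. Day-5 supernatant RT was read by Lenti-RT assay. EC50 came from nonlinear regression, as the mean of three independent experiments.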

[23] = test system: Human immunodeficiency virus 2; test: Ratio of EC50 for HIV2 MS infected in human MT4 cells after 18 passages to EC50 for HIV2 MS infected in human MT4 cells; format: functional
[24] = test system: Human immunodeficiency virus 2; test: Antiviral activity against HIV2 MS infected in human MT4 cells […] after 1 passage; format: functional, organism-based; settings: Human immunodeficiency virus 2, MT4
[25] = test system: Human immunodeficiency virus 2; test: Antiviral activity against HIV2 MS infected in human MT4 cells assessed as inhibition of virus production after 5 days by Lenti-RT activity assay; format: functional, organism-based; settings: Human immunodeficiency virus 2, MT4, 120 h; summary of the method: as §7
[26] = test system: Human immunodeficiency virus 1; test: Antiviral activity against HIV1 in presence of 50% human serum; format: functional, organism-based

Row | SMILES | EC50 [1] [nM] | EC50 [2] [nM] | Ratio EC50 [3] | EC50 [4] [nM] | EC50 [5] [nM] | EC50 [6] [nM] | EC50 [8] [nM] | Ratio EC50 [10] | EC50 [11] [nM] | EC50 [12] [nM] | Ratio EC50 [14] | Ratio EC50 [15] | Ratio EC50 [16] | Ratio EC50 [17] | also measured
1 | CC(C)CN(C[C@@H](O)[C@H](Cc1ccccc1)NC(=O)O[C@H]1CCOC1)S(=O)(=O)c1ccc(N)cc1 [AMPRENAVIR] | 939 | 900 | 0.7 | 583 | 72 | 855 | 674 | 0.7 | 630 | 404 | 0.5 | – | – | – | Ratio EC50 [7]: 9.2; Ratio EC50 [9]: 13; Ratio EC50 [13]: 12.5
2 | COC(=O)N[C@H](C(=O)N[C@@H](Cc1ccccc1)[C@@H](O)CN(Cc1ccc(-c2ccccn2)cc1)NC(=O)[C@@H](NC(=O)OC)C(C)(C)C)C(C)(C)C [ATAZANAVIR] | 39 | 20 | 0.6 | 20 | 5 | 34 | 110 | 0.1 | 5 | 3 | 0.1 | 22 | 7.8 | 4 | –
3 | CC(C)CN(C[C@@H](O)[C@H](Cc1ccccc1)NC(=O)O[C@H]1CO[C@H]2OCC[C@H]21)S(=O)(=O)c1ccc(N)cc1 [DARUNAVIR] | 83 | – | 0.7 | 6 | 12 | 9 | 155 | 1.1 | 10 | 8 | 0.9 | 12.9 | 6.9 | – | –
4 | CC(C)(C)NC(=O)[C@@H]1CN(Cc2cccnc2)CCN1C[C@@H](O)C[C@@H](Cc1ccccc1)C(=O)N[C@H]1c2ccccc2C[C@H]1O.O [INDINAVIR] | 33 | 22 | 0.8 | 52 | 38 | 65 | 108 | 0.5 | 34 | 24 | 0.5 | 2.6 | 0.8 | 0.5 | –
5 | Cc1cccc(C)c1OCC(=O)N[C@@H](Cc1ccccc1)[C@@H](O)C[C@H](Cc1ccccc1)NC(=O)[C@H](C(C)C)N1CCCNC1=O [LOPINAVIR] | 12 | 15 | 0.8 | 28 | 18 | 35 | 180 | 9.7 | 340 | 260 | 7.4 | 10 | 0.7 | 0.8 | Ratio EC50 [18]: 1; Activity [19]: Active; EC50 [20]: 515 nM; Activity [21]: Active; EC50 [22]: 15 nM; Ratio EC50 [23]: 34; EC50 [24]: 15 nM; EC50 [25]: 6 nM
6 | Cc1c(O)cccc1C(=O)N[C@@H](CSc1ccccc1)[C@H](O)CN1C[C@H]2CCCC[C@H]2C[C@H]1C(=O)NC(C)(C)C [NELFINAVIR] | 83 | 48 | 0.7 | 199 | 18 | 281 | 389 | 0.6 | 177 | 100 | 0.4 | 21.6 | 4.6 | 2.7 | –
7 | CC(C)c1nc(CN(C)C(=O)N[C@H](C(=O)N[C@@H](Cc2ccccc2)C[C@H](O)[C@H](Cc2ccccc2)NC(=O)OCc2cncs2)C(C)C)cs1 [RITONAVIR] | 514 | 349 | 0.7 | 310 | 46 | 421 | 665 | 0.3 | 115 | 84 | 0.2 | 14.5 | 11.2 | 7.6 | EC50 [26]: 100 nM
8 | CC(C)(C)NC(=O)[C@@H]1C[C@@H]2CCCC[C@@H]2CN1C[C@@H](O)[C@H](Cc1ccccc1)NC(=O)[C@H](CC(N)=O)NC(=O)c1ccc2ccccc2n1 [SAQUINAVIR] | 8 | 5 | 0.6 | 2.2 | 12 | 3.6 | 68 | 0.1 | 0.2 | 0.2 | 0.1 | 5.7 | 0.7 | 0.4 | –

Reference: ChEMBL document CHEMBL1143422, “In vitro selection and characterization of human immunodeficiency virus type 2 with decreased susceptibility to lopinavir” (Antimicrob Agents Chemother, 2007)
